Laboratory results taken from ChEMBL document CHEMBL1136545, “Novel thieno oxazine analogues as antihyperglycemic and lipid modulating agents” (2003).
Calls of active or inactive are those of the source. No cut-off for these calls is given here.

Assays:
[1] = target: T1, Peroxisome proliferator-activated receptor gamma (Homo sapiens) (UniProt P37231); test: Compound was tested for activation of peroxisome proliferator-activated receptor gamma activity at 1 uM concentration by transactivation assay
T1 sequence (whole entry): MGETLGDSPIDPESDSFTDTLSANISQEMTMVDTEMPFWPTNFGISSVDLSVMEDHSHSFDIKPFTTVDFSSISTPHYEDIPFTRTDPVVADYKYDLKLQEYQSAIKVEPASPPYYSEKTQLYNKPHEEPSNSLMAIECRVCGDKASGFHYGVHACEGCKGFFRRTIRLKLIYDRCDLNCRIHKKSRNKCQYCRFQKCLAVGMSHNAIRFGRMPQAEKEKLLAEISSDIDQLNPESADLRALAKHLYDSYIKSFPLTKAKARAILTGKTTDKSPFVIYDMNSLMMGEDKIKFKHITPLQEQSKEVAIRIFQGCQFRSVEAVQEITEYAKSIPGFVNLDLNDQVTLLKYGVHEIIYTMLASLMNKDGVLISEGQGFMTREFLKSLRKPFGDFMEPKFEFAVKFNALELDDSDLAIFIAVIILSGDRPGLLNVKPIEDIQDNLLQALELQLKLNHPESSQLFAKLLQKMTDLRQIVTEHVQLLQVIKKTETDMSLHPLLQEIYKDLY
How it was run: (§1)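 Cell-based PPAR transactivation assay, with receptor activity expressed as fold activation. Each compound was tested at a single concentration, which differed between the PPARα and PPARγ arms.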

[2] = target: T2, Peroxisome proliferator-activated receptor alpha (Homo sapiens) (UniProt Q07869); test: Compound was tested for activation of peroxisome proliferator-activated receptor alpha activity at 50 uM concentration by transactivation assay; how it was run: as §1
T2 sequence (whole entry): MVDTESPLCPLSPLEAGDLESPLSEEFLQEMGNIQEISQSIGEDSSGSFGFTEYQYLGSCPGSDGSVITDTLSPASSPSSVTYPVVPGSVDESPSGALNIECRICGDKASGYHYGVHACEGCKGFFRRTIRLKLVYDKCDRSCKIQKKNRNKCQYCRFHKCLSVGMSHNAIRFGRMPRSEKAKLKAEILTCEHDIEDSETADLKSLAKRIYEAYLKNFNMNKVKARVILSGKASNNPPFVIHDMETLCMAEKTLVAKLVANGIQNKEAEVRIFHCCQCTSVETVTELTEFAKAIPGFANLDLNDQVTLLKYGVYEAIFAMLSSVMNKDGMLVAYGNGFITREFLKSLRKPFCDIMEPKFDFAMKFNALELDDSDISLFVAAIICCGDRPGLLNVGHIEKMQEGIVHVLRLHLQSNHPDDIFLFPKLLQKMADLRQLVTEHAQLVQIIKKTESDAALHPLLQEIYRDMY

Mus musculus [3] = test: Percentage reduction of plasma glucose (PG) in db/db mice at 3 mg/kg; format: functional
How it was run: (§2)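 db/db mice were dosed orally at 3 mg/kg for 6 days. Plasma glucose and triglyceride were then measured, and each value is the percentage reduction.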

Mus musculus [4] = test: Percentage reduction of triglyceride (TG) in db/db mice at 3 mg/kg; No effect; format: functional, organism-based; set-up: dose 3 mg/kg; how it was run: as §2
Mus musculus [5] = test: Percentage reduction of triglyceride (TG) in db/db mice at 3 mg/kg; format: functional; how it was run: as §2
Mus musculus [6] = test: Percentage reduction of plasma glucose (PG) in db/db mice at 3 mg/kg; No effect; format: functional, organism-based; set-up: dose 3 mg/kg; how it was run: as §2

Activity [1] | Activity [2] | SMILES | Reduction (Mus musculus [3]) [%] | Reduction (Mus musculus [4]) | Reduction (Mus musculus [5]) [%] | Reduction (Mus musculus [6])
5 | 0.5 | O=C(O)Cc1ccc(OCCCN2C(=O)COc3ccsc32)cc1 | 14 | inactive | – | –
8 | 1.3 | O=C(O)Cc1ccc(OCCN2C(=O)COc3ccsc32)c(Br)c1 | 21 | – | 14 | –
16 | 8 | CCOC(Cc1ccc(OCCN2C(=O)COc3ccsc32)cc1)C(=O)O (stereo not given) | 47 | – | 56 | –
14 | 5 | O=C(O)Cc1ccc(OCCN2C(=O)COc3ccsc32)cc1 | 39 | – | 43 | –
1.6 | 5 | CCOC(Cc1cc(Br)c(OCCN2C(=O)COc3ccsc32)c(Br)c1)C(=O)O (stereo not given) | – | – | 48 | inactive
1.2 | 8 | CCOC(Cc1ccc(OCCN2C(=O)COc3ccsc32)c(Br)c1)C(=O)O (stereo not given) | – | – | 62 | inactive
7 | 2.5 | CCOC(Cc1ccc(OCCN2C(=O)COc3ccsc32)c(Cl)c1)C(=O)O (stereo not given) | 21 | – | 27 | –
15 | 2 | O=C(O)Cc1cc(Br)c(OCCN2C(=O)COc3ccsc32)c(Br)c1 | 43 | – | 15 | –
18 | 1.5 | CCOC(Cc1ccc(OCCN2C(=O)COc3ccsc32)c(C)c1)C(=O)O (stereo not given) | 52 | – | 19 | –
1.2 | 0.5 | CCOC(Cc1ccc(OCCN2C(=O)COc3ccsc32)c(OC)c1)C(=O)O (stereo not given) | – | inactive | – | inactive
